The results in this text go back to ChEMBL document CHEMBL4414623, “Rapid Metabolization of Protectin D1 by β-Oxidation of Its Polar Head Chain” (J Med Chem, 2019).

The nature of data set [1]: Drug level in human HepG2 cells treated with 13 uM Protectin-D1 assessed as compound formation incubated for 4 hrs by RP-HPLC/MS analysis. Conditions: hepg2, 4 h. It counts as ADME, cell-based. In short, it runs like this:
(§1)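 HepG2 cells were kept in serum-free medium and incubated for 4 h with 13 μM NPD1 (final) or ethanol vehicle. Media were extracted and run on RP-HPLC with a linear ion trap ESI-MS, using full scans at m/z 100-1000. Peaks present only in NPD1 incubates were located from single-ion chromatograms. MS/MS spectra were collected and compared with those of synthetic standards.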

Data set [2] in a line: Drug metabolism in human HepG2 cells assessed as parent compound remaining level at 13 uM after 24 hrs by LC-MS/MS analysis relative to control. It counts as ADME, cell-based. The following applies: read-out: Stability. The gist of the method:
(§2)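 Medium was spiked with d4-LTB4 internal standard, SPE-extracted, and quantified by RP-HPLC coupled to triple quadrupole SRM. Amounts are given as nmol per mg cell protein (Bradford) or as % of NPD1 at T0.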

The species entered for data set [3] is Homo sapiens. Briefly: Inhibition of LTB4-induced chemotaxis in human polymorphonuclear leukocytes at 0.01 to 10 nM incubated for 90 mins by Diff-Quick staining based densitometric analysis. It counts as functional, cell-based. In short, it runs like this:
(§3)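 Human peripheral blood PMNL from healthy NSAID-free donors were isolated by Percoll and hypotonic lysis. Migration toward 10 nM LTB4 in RPMI/0.1% BSA was run in a 48-well microchamber with 5 μm polycarbonate filters, 2×10^6 cells/mL. Test agents at 0.01–10 nM or EtOH were added to both compartments. After 90 min at 37°C, migrated cells were stained and read by densitometry. Sextuplicates, 3–4 donors, normalized to negative controls.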

The nature of data set [4]: Drug metabolism in human HepG2 cells assessed as 3Z,6R,7E,9E,11Z,13S,15Z)-6,13-Dihydroxyoctadeca-3,7,9,11,15-pentaenoic Acid formation at 13 uM up to 24 hrs by LC-MS/MS analysis. It counts as ADME, cell-based. The following applies: hepg2, 24 h. The gist of the method:
as §2

A short description of data set [5]: Drug metabolism in human HepG2 cells assessed as omega-hydroxylated dinor-NPD1 formation at 13 uM incubated for 4 hrs by RP-HPLC/MS analysis. The following applies: hepg2, 4 h. It counts as ADME, cell-based. In short, it runs like this:
as §1

The nature of data set [6]: Drug metabolism in human HepG2 cells assessed as Tmax for 3Z,6R,7E,9E,11Z,13S,15Z)-6,13-Dihydroxyoctadeca-3,7,9,11,15-pentaenoic Acid formation at 2.6 uM by LC-MS/MS analysis. It counts as ADME, cell-based. The following applies: hepg2, 2.6 µM. The gist of the method:
as §2

A short description of data set [7]: Drug metabolism in human HepG2 cells assessed as hexanor-NPD1 formation at 13 uM incubated for 4 hrs by RP-HPLC/MS analysis. It counts as ADME, cell-based. The following applies: hepg2, 4 h. The gist of the method: as §1
Data set [8] can be described thus: Half life in human HepG2 cells at 13 uM by LC-MS/MS analysis. It counts as ADME, cell-based. The gist of the method: as §2
A short description of data set [9]: Drug excretion in healthy human urine assessed as (5Z,8R,9E,11E,13Z,15S,17Z)-8,15-Dihydroxyicosa-5,9,11,13,17-pentaenoic Acid formation by LC-MS/MS analysis. The following applies: in vivo. It counts as ADME, tissue-based.
Data set [10] is described as follows: Half life in human HepG2 cells at 0.52 uM by LC-MS/MS analysis. It counts as ADME, cell-based. The gist of the method:
as §2

Data set [11] in a line: Drug metabolism in human HepG2 cells at 0.52 uM measured at 30 mins by LC-MS/MS analysis. It counts as ADME, cell-based. Conditions: read-out: Drug metabolism. The gist of the method: as §2
The nature of data set [12]: Drug excretion in healthy human urine by LC-MS/MS analysis. It counts as ADME, tissue-based. The following applies: in vivo.
A short description of data set [13]: Drug metabolism in human HepG2 cells assessed as 3Z,6R,7E,9E,11Z,13S,15Z)-6,13-Dihydroxyoctadeca-3,7,9,11,15-pentaenoic Acid formation at 13 uM after 30 mins by LC-MS/MS analysis. The following applies: hepg2, 0.5 h. It counts as ADME, cell-based. In short, it runs like this: as §2
The nature of data set [14]: Drug level in healthy human urine assessed as drug recovery at 50 ng measured up to 24 hrs at room temperature in presence of BHT by LC-MS/MS analysis. It counts as ADME, tissue-based. Conditions: urine of healthy humans, read-out: Drug recovery.
The nature of data set [15]: Drug metabolism in human HepG2 cells assessed as 3Z,6R,7E,9E,11Z,13S,15Z)-6,13-Dihydroxyoctadeca-3,7,9,11,15-pentaenoic Acid formation at 13 uM incubated for 4 hrs by tandem mass spectrometric analysis. It counts as ADME, cell-based. The following applies: hepg2, 4 h. In short, it runs like this: as §1
The nature of data set [16]: Drug metabolism in human HepG2 cells treated with 13 uM Protectin-D1 assessed as compound formation incubated for 4 hrs by tandem mass spectrometric analysis. The following applies: hepg2, 4 h. It counts as ADME, cell-based. The gist of the method: as §1
The nature of data set [17]: Drug metabolism in human HepG2 cells assessed as (5Z,8R,9E,11E,13Z,15S,17Z)-8,15-Dihydroxyicosa-5,9,11,13,17-pentaenoic Acid formation at 13 uM after 30 mins by LC-MS/MS analysis. It counts as ADME, cell-based. Conditions: hepg2, 0.5 h. The gist of the method: as §2
A short description of data set [18]: Drug metabolism in human HepG2 cells assessed as 22-OH-NPD1 formation at 13 uM incubated for 4 hrs by tandem mass spectrometric analysis. It counts as ADME, cell-based. Conditions: hepg2, 4 h. In short, it runs like this:
as §1

Data set [19] is described as follows: Drug metabolism in human HepG2 cells assessed as (5Z,8R,9E,11E,13Z,15S,17Z)-8,15-Dihydroxyicosa-5,9,11,13,17-pentaenoic Acid formation at 13 uM up to 8 hrs by LC-MS/MS analysis. It counts as ADME, cell-based. Conditions: hepg2, 8 h. The gist of the method: as §2
Data set [20] can be described thus: Drug excretion in healthy human urine assessed as 3Z,6R,7E,9E,11Z,13S,15Z)-6,13-Dihydroxyoctadeca-3,7,9,11,15-pentaenoic Acid formation by LC-MS/MS analysis. It counts as ADME, tissue-based. The following applies: in vivo.
The nature of data set [21]: Half life in human HepG2 cells at 2.6 uM by LC-MS/MS analysis. It counts as ADME, cell-based. The gist of the method:
as §2

Data set [22] can be described thus: Drug metabolism in human HepG2 cells assessed as 3Z,6R,7E,9E,11Z,13S,15Z)-6,13-Dihydroxyoctadeca-3,7,9,11,15-pentaenoic Acid formation at 13 uM after 24 hrs by LC-MS/MS analysis. It counts as ADME, cell-based. Conditions: hepg2, 24 h. The gist of the method:
as §2

Data set [23] is described as follows: Drug metabolism in human HepG2 cells assessed as 3Z,6R,7E,9E,11Z,13S,15Z)-6,13-Dihydroxyoctadeca-3,7,9,11,15-pentaenoic Acid formation at 13 uM incubated for 4 hrs by RP-HPLC/MS analysis. The following applies: hepg2, 4 h. It counts as ADME, cell-based. The gist of the method: as §1
The nature of data set [24]: Drug metabolism in human HepG2 cells assessed as 22-OH-NPD1 formation at 13 uM incubated for 4 hrs by RP-HPLC/MS analysis. It counts as ADME, cell-based. The following applies: hepg2, 4 h. The gist of the method:
as §1

A short description of data set [25]: Drug metabolism in human HepG2 cells assessed as (5Z,8R,9E,11E,13Z,15S,17Z)-8,15-Dihydroxyicosa-5,9,11,13,17-pentaenoic Acid formation at 13 uM incubated for 4 hrs by tandem mass spectrometric analysis. Conditions: hepg2, 4 h. It counts as ADME, cell-based. The gist of the method: as §1
Data set [26] is described as follows: Drug metabolism in human HepG2 cells assessed as (5Z,8R,9E,11E,13Z,15S,17Z)-8,15-Dihydroxyicosa-5,9,11,13,17-pentaenoic Acid formation at 13 uM after 24 hrs by LC-MS/MS analysis. It counts as ADME, cell-based. Conditions: hepg2, 24 h. The gist of the method: as §2
Data set [27] is described as follows: Drug metabolism in human HepG2 cells assessed as (5Z,8R,9E,11E,13Z,15S,17Z)-8,15-Dihydroxyicosa-5,9,11,13,17-pentaenoic Acid formation at 13 uM incubated for 4 hrs by RP-HPLC/MS analysis. It counts as ADME, cell-based. Conditions: hepg2, 4 h. In short, it runs like this: as §1
Data set [28] can be described thus: Drug metabolism in human HepG2 cells assessed as Tmax for 3Z,6R,7E,9E,11Z,13S,15Z)-6,13-Dihydroxyoctadeca-3,7,9,11,15-pentaenoic Acid formation at 0.52 uM by LC-MS/MS analysis. It counts as ADME, cell-based. The following applies: hepg2, 0.52 µM. In short, it runs like this:
as §2

The species entered for data set [29] is Homo sapiens. Kind of data set: Inhibition of LTB4-induced chemotaxis in human polymorphonuclear leukocytes incubated for 90 mins by Diff-Quick staining based densitometric analysis. It counts as functional, cell-based. The gist of the method: as §3
Data set [30] can be described thus: Stability in human HepG2 cells at 2.6 uM up to 4 hrs by LC-MS/MS analysis. It counts as ADME, cell-based. Conditions: hepg2, 4 h. The gist of the method: (§4)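 HepG2 cells in serum-free medium were incubated with 2.6 or 0.52 μM final NPD1 or LTE4. Medium was collected at 30 min, 1 h and 4 h, spiked with d4-LTB4 and d5-LTE4, SPE-extracted and quantified by LC-MS/MS SRM. Results are expressed as % of the amount measured at T0.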

The nature of data set [31]: Stability in human HepG2 cells at 0.52 uM up to 4 hrs by LC-MS/MS analysis. It counts as ADME, cell-based. Conditions: hepg2, 4 h. In short, it runs like this: as §4
The test system of the next data set is Mus musculus. Kind of data set: Antiinflammatory activity in FVB mouse model of acute pulmonary inflammation assessed as reduction in number of infiltrating neutrophils in BAL fluid at 10 ng administered intratracheally with lipopolysaccharide measured at 24 hrs by FACS analysis. It counts as functional. In short, it runs like this: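 Female FVB mice, 7–8 weeks old, acclimated at least 5 days. Intratracheal challenge with 50 μL LPS (250 μg/mL in PBS) containing 10 ng test agent or vehicle (EtOH, 2% final). Controls received PBS with 2% EtOH. BAL collected 24 h later (three 0.6 ml PBS washes). Neutrophils counted by FACS as CD45+ F4/80− Ly6G^hi CD11b^hi, absolute numbers from counting tubes; mean ± SEM, n=3.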

Structures are written as SMILES. Calls of active or inactive are those of the source. The calls are words filed in the database; no cut-off is given here. Bounds are passed on as bounds.

Turning to `O=C(O)CC/C=C\C/C=C\C[C@@H](O)/C=C/C=C/C=C\[C@@H](O)C/C=C\CCO`, the Drug uptake result in [1] was “Active”.
`CC/C=C\C[C@H](O)\C=C/C=C/C=C/[C@H](O)C/C=C\CCCC(=O)O`: the Drug uptake result in data set [1] was “Active”. The remaining at 24 h, 13 µM in [2] is below 0.1%. Further, in the data set listed under Homo sapiens [3], the inhibition result was “inactive”. Moreover, the Drug metabolism entry in [4] is on record as “Metabolite_Detected”.
One may read the Tmax as the time from dosing to the highest level. For orientation: half-life means the time in which the quantity being followed falls by half. Read a high half-life as slow decline. In the case of `CC/C=C\C[C@H](O)\C=C/C=C/C=C/[C@H](O)C/C=C\C/C=C\CCC(=O)O`, the Drug metabolism result in data set [5], in data set [7], in [13], in data set [15], in [17] and in data set [18] was “Metabolite_Detected” each time. Besides, the Drug metabolism result is recorded as “Metabolite_Detected” in data set [19]; “Metabolite_Detected” in data set [22]; “Metabolite_Detected” in [23]; “Metabolite_Detected” in data set [24]; “Metabolite_Detected” in data set [25]; “Metabolite_Notdetected” in data set [26]. The Drug metabolism entry in data set [27] was “Metabolite_Detected”. The Tmax in [6] and in data set [28] was 4 h in each case. Besides, the half-life at 13 µM in [8] was above 4 h. Besides, the Drug excretion entry in data set [9], in [12] and in data set [20] was “Metabolite_Notdetected” each time. In data set [10], the half-life at 0.52 µM came out at 0.5 h. In addition, the metabolised at 0.5 h, 0.52 µM in [11] is above 50%. In addition, the remaining at 24 h, 50 ng in [14] worked out at 106%. For the same compound, in [2], the remaining at 24 h, 13 µM was found to be 0%. Besides, in [16], the Drug uptake result is listed as “Active”. In [21], this compound had a half-life at 2.6 µM of 1 h. Besides, the inhibition entry in the data set listed under Homo sapiens [29] is “Dose-dependent effect”.
In the case of `CCCCC/C=C\C\C=C/C=C/C=C/[C@@H](SC[C@H](N)C(=O)O)[C@@H](O)CCCC(=O)O` [LEUKOTRIEN E4], the Stability entry in data set [30] and in data set [31] was “Stable” in each case. In addition, the Drug excretion result in [12] is “Metabolite_Detected”.
As for `CC/C=C\C[C@H](O)\C=C/C=C/C=C/[C@H](O)C/C=C\CC(=O)O`, the Drug uptake entry in data set [1] was “Active”. Moreover, the inhibition entry in the data set listed under Homo sapiens [3] is “Active”. In the data set on Mus musculus, the “inhibition (INH)” value is listed as 20%.
